Compounds with a hit are over-represented: about 1.2% of the library has one in this group of screens.
TDP2 absorb: TDP2 (human) inhibition, absorbance primary screen. inhibition, % at 12.8 µM. recombinant TDP2, T5PNP hydrolysis, p-nitrophenol absorbance 415 nm. O95551. 370,000 tested, 0.34% active;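 active = inhibition above the mean of all tested compounds plus 3 SD, set per campaign, cut at about 25% in these data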;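 also: 0% = DMSO with enzyme and 100% = buffer with substrate but no TDP2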
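System – recombinant human TDP2 · Quantity – TDP2 enzyme at 120 nM final · Doses – single concentration, 12.8 µM nominal, with 1% DMSO · Incubation – 2 h at 37 °C · Measured by – epi absorbance of p-nitrophenol freed from T5PNP by hydrolysis · Read-out – % inhibition relative to enzyme-containing and enzyme-free wells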
SUMO HTRF inh: blocks human SUMOylation mediated by UBC9; P63279; HTRF SUMOylation assay, SAE1/SAE2 + UBC9, in vitro; 290,000 tested, 0.36% active; inhibition, % at 35 µM; in the data active = inhibition above about 50%, passing the limit was not always enough
NSD2 inh: inhibitors of human histone methyltransferase NSD2. O96028. NSD2 peptide methylation, AlphaScreen, 120 min. inhibition, % at 12.5 µM. 310,000 tested, 0.54% active; in the data active = inhibition above about 50%
Fh CTSL1 inh: blocks F. hepatica cathepsin L1 in PFM18AAP counter-screen | recombinant F. hepatica cathepsin L1, Z-Leu-Arg-MCA fluorescence | inhibition, % at 5.96 µM | 300,000 tested, 0.49% active;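 active = inhibition above the mean of all tested compounds plus 3 SD, set per screening campaign, cut at about 17% in these data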;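 also: 0% = plate median of test compound wells and 100% = 1 µM Z-Phe-Ala-diazomethylketone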
Starred values were filed as active, the others as inactive; / = no result given.

SMILES | TDP2 absorb | SUMO HTRF inh | NSD2 inh | Fh CTSL1 inh
OC[C@@H]1CN(Cc2ccco2)C[C@H](n2cnc3c(NCc4ccncc4)ncnc32)O1 | -6 | / | -3 | /
Oc1oc(-c2cccc3ccccc23)nc1/C=N/c1nccs1 | 1 | 30 | 0 | 22*
O=C1CCCC2=C1[C@@]1(O[C@H]3C=CC=CN23)C(=O)N(c2ccccc2)c2ccccc21 | -2 | / | 0 | /
COc1cccc(NC=C2C(=O)OC(C)(C)OC2=O)c1 | -2 | 9 | 0 | 3
CC1=CC(=O)C(C(C)C)=C/C1=N/OS(=O)(=O)c1ccccc1 | -14 | 26 | 5 | 17*
CN(C(=O)CCc1nc(-c2ccccc2F)no1)c1ccccc1 | -21 | 8 | -3 | 37*
O=C(Nc1c(-c2ccccc2)[nH][nH]c1=O)c1ccc(-c2ccccc2)cc1 | 6 | / | / | /
CC(C)CC(NC(=O)C(COCc1ccccc1)NC(=O)OC(C)(C)C)C(=O)NN (configuration not stated) | -5 | -2 | 4 | 18*
O=C(N/N=C/c1ccccc1)c1ccc(CN2C(=O)c3cccc4cccc2c34)cc1 | -5 | 50* | 0 | 2
CCCCCCCCN1C(=O)[C@@H](CC(=O)NCc2ccc(OC)c(OC)c2)C[C@@]2(C(=O)OC)C1=C[C@H](C(C)C)O[C@@H]2C1CC1 | -10 | / | / | /
Cc1oc2c(c1C(=O)c1ccc(Cl)cc1)C(=O)C(=O)c1ccccc1-2 | 2 | 71* | 7 | /
COc1cccc(CN(C)C(=O)c2csc3c2CCCC3)c1OC | 8 | 8 | -5 | 18*
Cc1ccc(C(=O)Nc2sc3c(c2C(=O)NCc2ccco2)CCCC3)cc1 | 3 | 73* | 3 | 3
Cn1ccs/c1=N\C(=O)Nc1cccc(C(F)(F)F)c1 | 5 | -12 | -6 | 2
O=C(NCc1ccccc1)/C(=C/c1ccccc1)NC(=O)c1ccco1 | 0 | -5 | 0 | -3
O=C1c2cccc3c([N+](=O)[O-])ccc(c23)C(=O)N1CCc1ccccn1 | 5 | 21 | 3 | -1
Cc1ccc(N2CC(C(=O)Nc3ccc(S(=O)(=O)N4CCOCC4)cc3)CC2=O)cc1Cl (configuration not stated) | -8 | / | -2 | 2
CC(C)=CCc1c(O)cc2oc3c(CC=C(C)C)c(O)c(O)c(CC=C(C)C)c3c(=O)c2c1O | 2 | 50* | / | 0
O=C1OC(c2ccc(F)cc2)=C/C1=C\c1ccc([N+](=O)[O-])o1 | / | 52* | / | -7
CN1CCN(CCOc2ccc(Cc3ccccc3)cc2)CC1 | 3 | 10 | 6 | 1
O=C(NCCN1CCOCC1)c1ccc2c(c1)N(Cc1ccccc1F)C(=O)c1ccccc1S2(=O)=O | -13 | 13 | -2 | 18*
Cc1cccc(S(=O)(=O)Nc2cccc3c2C(=O)c2ccccc2-3)c1 | -10 | 6 | 15 | 6
Cc1cc(-c2ccc(N=Nc3c(S(=O)(=O)O)cc4cc(S(=O)(=O)O)cc(N)c4c3O)c(C)c2)ccc1N=Nc1c(S(=O)(=O)O)cc2cc(S(=O)(=O)O)cc(N)c2c1O | / | / | / | 27*
NC(=O)CN1C(=O)C(O)(CC(=O)/C=C\C=C\c2ccccc2)c2ccccc21 (configuration not stated) | 2 | 9 | 10 | 3
Cc1cc(NC(=O)CSc2nc(CCC3CCCC3)nc3ccccc23)no1 | 3 | -4 | -3 | 2
SMILES | TDP2 absorb | SUMO HTRF inh | NSD2 inh | Fh CTSL1 inh
COC(=O)[C@]12C[C@H](CC(=O)NCc3ccc(C)o3)C(=O)N(CCC3=CCCCC3)C1=C[C@H](C(C)C)O[C@@H]2C1CC1 | -3 | / | / | /
O=C(Oc1ccc[nH]c1=O)c1cc([N+](=O)[O-])cc([N+](=O)[O-])c1 | 12 | 98* | 1 | 7
O=C(COc1ccccc1)N1CCN(S(=O)(=O)c2cccs2)CC1 | 0 | -4 | -1 | 19*
O=C(Oc1ccccc1)c1cc(O)c(O)c(O)c1 | / | / | 116* | /
CCc1nc2ccc(C(=O)NCCc3c[nH]c4ccccc34)cn2c1N(C)Cc1ccc(N(C)C)cc1 | -12 | / | -1 | /
CCC(CO)Nc1cccc2c1S(=O)(=O)N(Cc1cn(Cc3ccc(F)cc3)nn1)Cc1ccccc1O2 (configuration not stated) | 0 | / | / | /
CCOC(=O)[C@@]12CCCC3=C1N(CCC3)C(=O)[C@H]2CC(=O)NCC12CC3CC(CC(C3)C1)C2 | 5 | / | / | /
Cc1cccn2cc(-c3ccc(S(=O)(=O)N4CCOCC4)cc3)nc12 | 2 | 56* | / | 2
COc1cc(N=C2C(=O)N3c4c(cccc42)C(C)=CC3(C)C)cc(OC)c1 | -18 | 9 | 18 | -5
O=C(NC1CCCC1)C(c1ccc(F)cc1)N(Cc1ccc(F)cc1)C(=O)CCl (configuration not stated) | 5 | -3 | 2 | 51*
CC1=CC(C)(C)N2C(=O)C(=Nc3ccc(O)cc3)c3cccc1c32 | 12 | 89 | 15 | 44*
O=C1Nc2ccccc2C(O)(C(=O)NCc2ccco2)N1c1ccc(Cl)c(Cl)c1 (configuration not stated) | / | 25 | / | 66*
COC(=O)c1ccc(C(c2c(C)[nH][nH]c2=O)c2c(C)[nH][nH]c2=O)cc1 | -5 | 8 | 0 | -1

Screening results: PubChem, several laboratories
